# According to ChEMBL document CHEMBL2163269, “Double-headed sulfur-linked amino acids as first inhibitors for betaine-homocysteine S-methyltransferase 2” (J Med Chem, 2012):
# Activity calls are given as the source filed them. The rule behind the calls is not given here.
# Key:
# [1] = target: T1, S-methylmethionine--homocysteine S-methyltransferase BHMT2 (Homo sapiens) (UniProt Q9H2M3); assay: Inhibition of recombinant human BHMT2 expressed in Escherichia coli […] at 20 uM
# T1 sequence (whole entry): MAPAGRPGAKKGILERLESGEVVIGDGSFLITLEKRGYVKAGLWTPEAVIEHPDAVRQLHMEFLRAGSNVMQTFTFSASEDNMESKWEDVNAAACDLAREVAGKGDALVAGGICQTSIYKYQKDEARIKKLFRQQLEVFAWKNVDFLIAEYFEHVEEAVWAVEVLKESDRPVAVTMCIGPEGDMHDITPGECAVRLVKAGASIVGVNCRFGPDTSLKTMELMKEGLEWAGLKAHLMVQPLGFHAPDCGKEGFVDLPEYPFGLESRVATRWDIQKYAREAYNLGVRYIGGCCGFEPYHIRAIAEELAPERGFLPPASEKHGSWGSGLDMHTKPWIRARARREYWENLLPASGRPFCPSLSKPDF
# In short: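 BHMT-2 copurified with BHMT, 0.2–1 μM total protein. Reaction: 0.25 mM SMM (0.3 μCi), 2.5 mM D,L-Hcy, 0.2 mM ZnCl2, 0.1% β-mercaptoethanol, 50 mM Tris/HCl pH 7.5, 60 min at 37 °C. Methanol stop, product isolated on Dowex 1×4. Percent inhibition at 20 μM, tetraplicates, means ± SEM.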
# [2] = target: T2, Betaine--homocysteine S-methyltransferase 1 (Homo sapiens) (UniProt Q93088); assay: Inhibition of recombinant human BHMT expressed in Escherichia coli […] at 20 uM
# T2 sequence (whole entry): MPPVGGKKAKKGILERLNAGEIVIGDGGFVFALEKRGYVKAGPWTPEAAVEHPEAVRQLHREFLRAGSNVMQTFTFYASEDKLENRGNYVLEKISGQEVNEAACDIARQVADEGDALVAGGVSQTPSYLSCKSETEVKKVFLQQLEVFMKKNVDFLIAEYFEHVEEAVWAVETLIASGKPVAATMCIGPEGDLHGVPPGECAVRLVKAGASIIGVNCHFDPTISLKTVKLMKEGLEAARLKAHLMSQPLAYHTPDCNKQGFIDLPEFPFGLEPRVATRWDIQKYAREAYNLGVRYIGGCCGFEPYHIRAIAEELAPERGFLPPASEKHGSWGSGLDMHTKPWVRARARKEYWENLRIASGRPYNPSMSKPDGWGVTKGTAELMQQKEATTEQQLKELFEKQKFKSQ
# In short: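 Human BHMT at 0.2 or 0.4 μM in 0.5 mL. 30 min at 37 °C, blanks without enzyme subtracted. Percent inhibition at 20 μM inhibitor in tetraplicates, means ± SEM.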
# [3] = target: T3, S-methylmethionine--homocysteine S-methyltransferase BHMT2 (Homo sapiens, UniProt Q9H2M3); assay: Competitive inhibition of recombinant human BHMT2 expressed in Escherichia coli […] by Dixon plot method in presence of D,L-homocysteine; details: read-out: Ki(app)
# T3 sequence (Q9H2M3 whole entry): T1 sequence (whole entry)
# In short: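 BHMT-2 copurified with BHMT on chitin affinity. 0.2 mL reaction: 0.25 mM SMM (0.3 μCi), 0.2 mM ZnCl2, 0.1% β-mercaptoethanol, 50 mM Tris/HCl pH 7.5. D,L-Hcy varied 75–250 μM, inhibitor 0–300 nM. 60 min at 37 °C, methanol stop, Dowex 1×4 column. Triplicates, four separate measurements. Kiapp read from line intersection.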
# [4] = target: T4, Betaine--homocysteine S-methyltransferase 1 (Homo sapiens, UniProt Q93088); assay: Inhibition of recombinant human BHMT expressed in Escherichia coli […]
# T4 sequence (Q93088 whole entry): T2 sequence (whole entry)
# In short: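 Human BHMT at 0.2 or 0.4 μM in 0.5 mL. Mix: 2 mM 14C-betaine (0.15 μCi), 1 mM fresh D,L-Hcy, 50 mM Tris/HCl pH 7.5, 0.07% β-mercaptoethanol. 30 min at 37 °C, ice-water stop, no-enzyme blank subtracted. At least nine inhibitor concentrations, duplicates. IC50 by nonlinear regression, ±SEM from three independent runs.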
# [5] = target: T3, S-methylmethionine--homocysteine S-methyltransferase BHMT2; assay: Inhibition of recombinant human BHMT2 expressed in Escherichia coli […]
# In short: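 BHMT-2 stabilized by copurification with BHMT, 0.2–1 μM total protein. 0.2 mL: 0.25 mM radiolabeled SMM (0.3 μCi), 2.5 mM D,L-Hcy, 0.2 mM ZnCl2, 0.1% β-mercaptoethanol, 50 mM Tris/HCl pH 7.5. 60 min at 37 °C, Dowex separation. At least nine inhibitor concentrations in duplicate. IC50 by nonlinear regression, ±SEM of three independent runs.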
inhibition [1],inhibition [2],Ki [3] [µM],IC50 [4] [µM],IC50 [5] [µM],SMILES
60%,,,,,N[C@@H](CCSCCSCC[C@H](N)C(=O)O)C(=O)O
> 90%,28%,0.077,76.6,3.6,CC(CCSCC[C@H](N)C(=O)O)CCC(N)C(=O)O (mixture of isomers)
,Active,,,,CC(C)(CCSCC[C@H](N)C(=O)O)CCC(N)C(=O)O (mixture of isomers)

# Continued, compound first:
SMILES,inhibition [1],inhibition [2],Ki [3] [µM],IC50 [4] [µM],IC50 [5] [µM]
NC(CCSCCCCC(=O)O)C(=O)O (stereo not given),inactive,Active,,,
N[C@@H](CCSCSCC[C@H](N)C(=O)O)C(=O)O,inactive,,,,
